CSN deneddyl inh: blocks human CSN-mediated cullin deneddylation; Purified CSN, SCF-Nedd8-OG deneddylation, fluorescence polarization; inhibition, % at 12.5 µM; 360,000 tested, 0.38% active; AID 651999;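 active = pattern-corrected inhibition above about 35%, with an unprinted fluorescence ratio check between 0.5 and 1.5, limit read from the data, passing the limit was not always enough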
Target sequence (Q92905 whole entry, looked up, one chain of several): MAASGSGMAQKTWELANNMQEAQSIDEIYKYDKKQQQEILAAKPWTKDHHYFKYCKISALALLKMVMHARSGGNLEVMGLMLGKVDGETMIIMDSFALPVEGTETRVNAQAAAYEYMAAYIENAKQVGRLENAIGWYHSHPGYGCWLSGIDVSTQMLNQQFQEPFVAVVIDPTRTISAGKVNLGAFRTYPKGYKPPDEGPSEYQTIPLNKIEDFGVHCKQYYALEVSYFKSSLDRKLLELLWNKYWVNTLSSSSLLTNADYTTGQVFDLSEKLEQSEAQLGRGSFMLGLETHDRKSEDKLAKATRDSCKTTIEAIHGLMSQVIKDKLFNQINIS
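Schedule: reaction 90 min, room temperature / Assay system: HEK293T-derived human Csn5 enzyme / Input: Csn5 at 0.24 nM final / Measure: inhibition of Csn5 cleavage, % / Control set: substrate-only high control, full reaction low control / Technique: fluorescence polarization of the substrate / Buffer or medium: Tris/NaCl/DTT buffer, pH 7.5 / Reagent: SCFSkp2-Nedd8OG substrate at 10 nM final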
TPT1 inh: C. albicans TPT1 enzyme inhibition | recombinant caTPT1, FP RNA substrate dephosphorylation | inhibition, % at 5 µM | 300,000 tested, 0.81% active;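 active = inhibition above the mean of all tested compounds plus 3 SD, set per screening campaign, cut at about 24% in these data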
HNF4A DNA FP: change in binding of human HNF4 alpha to DNA; activity change, % at 10 µM; 360,000 tested, 0.3% active; P41235; HNF4a-FITC DNA binding, fluorescence polarization, 1 h; in the data active = activity change above about 30%, passing the limit was not always enough
Rtt109 HAT inh: C. albicans Rtt109 histone acetyltransferase inhibition; inhibition, % at 34.9 µM; purified Rtt109/Vps75, ThioGlo CoA-SH fluorescence, 4 h; Q5AAJ8; 330,000 tested, 0.16% active;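 active = inhibition of at least 50% in every replicate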
Target sequence (Q5AAJ8 whole entry, looked up): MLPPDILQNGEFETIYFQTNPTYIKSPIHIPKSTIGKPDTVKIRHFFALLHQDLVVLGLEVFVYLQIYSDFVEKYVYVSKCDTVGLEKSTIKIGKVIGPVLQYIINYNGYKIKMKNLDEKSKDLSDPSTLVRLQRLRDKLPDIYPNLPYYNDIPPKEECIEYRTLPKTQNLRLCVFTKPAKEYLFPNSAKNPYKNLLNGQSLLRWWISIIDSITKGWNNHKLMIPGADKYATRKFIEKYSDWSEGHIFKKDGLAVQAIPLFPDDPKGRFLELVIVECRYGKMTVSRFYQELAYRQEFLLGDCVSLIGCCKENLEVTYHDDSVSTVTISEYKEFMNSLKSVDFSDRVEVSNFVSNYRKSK
HNF4a DNA conf: change in binding of human HNF4 alpha to DNA, retest | activity change, % at 12.5 µM | HNF4A-FITC DNA binding, fluorescence polarization, 1 h | AID 1224897 | 210 tested, 99% active | shares compounds with HNF4A DNA FP; call rule not given here
Large screens that a line does not name were inactive (follow-up assays come after a bar, where shown). Shown are actives, neighbours in structure and some others; about 1.2% of the full set was active somewhere.

CC(=O)c1c(O)c(C)c(O)c2c1OC1=CC(=O)C(C(C)=O)C(=O)[C@@]12C (some centres undefined)	HNF4A DNA FP 65 (no result: TPT1 inh) | HNF4a DNA conf 57
COc1ccc(C(=O)/C=C/c2cn(CN3CCN(C)CC3)c3ccccc23)cc1	none
O=C(OCC(=O)N1CCCC1)c1ccc(S(=O)(=O)N2CCOCC2)cc1	none
COc1ccc(CC(=O)NNC2=Nc3cccc4cccc2c34)cc1OC	none
CCCCN1C(=O)/C(=C2/Sc3ccccc3N2C)S/C1=N\c1ncn[nH]1	CSN deneddyl inh 45, HNF4A DNA FP 46 | HNF4a DNA conf 75
CCOc1ccc(CNC(=O)C2CCN(c3nnc(C)c4c(C)n(-c5ccc(C)cc5)nc34)CC2)cc1	HNF4A DNA FP 45 | HNF4a DNA conf 50
CCSc1ccc([C@@H]2[C@@H]3C(=O)N(CC)C(=O)[C@@H]3[C@]3(C(=O)OC)CCCCN23)cc1	none
Cc1cc(C(=O)O)ccc1N=Cc1c(O)ccc2ccccc12	HNF4A DNA FP 46 | HNF4a DNA conf 70
CC/C(=C\c1oc2cc3ccccc3cc2[n+]1CC)Nc1ccccc1	HNF4A DNA FP 51 | HNF4a DNA conf 88
Cc1ccc(S(=O)(=O)N(C)CC(=O)Nc2nnc(CC(C)C)s2)cc1	none
CN1C(=O)/C(=C/C=C2\SCCN2C)N(C)C1=S	HNF4A DNA FP 119 (no result: TPT1 inh) | HNF4a DNA conf 143
Cc1ccc(-c2nc(NC(=O)CSc3cc(C)c4ccccc4n3)ns2)cc1	CSN deneddyl inh 175, HNF4A DNA FP 162 | HNF4a DNA conf 94
COc1ccc(-c2ccc(-c3noc(-c4cccc(OC)c4)n3)c(OC)n2)cc1	none
FC(F)(F)c1cnc(Sc2nnc(-c3cccs3)n2CC2CCCO2)c(Cl)c1 (centres undefined)	none
CC(=O)Oc1c(C)c(OC(C)=O)c2c(c1C(C)=O)OC1CC(=O)C(C(C)=O)=C(O)C21C (centres undefined)	none
O=C1CC(=O)N(C2CCCCC2)C(=O)N1c1ccccc1S(=O)(=O)Oc1ccccc1	HNF4A DNA FP 65 (no result: TPT1 inh, Rtt109 HAT inh) | HNF4a DNA conf 41
COc1ccc(NC(=O)C2(C)Cc3c(-c4ccc5c(c4)OCO5)ccnc3O2)cn1 (centres undefined)	none (no result: TPT1 inh, Rtt109 HAT inh)
COc1cc(/C=N/c2oc(C)c(C)c2C#N)cc(Br)c1O	HNF4A DNA FP 60 | HNF4a DNA conf 78
Cc1cc(C)n2nc(CNS(=O)(=O)c3ccc(F)c(C)c3)nc2n1	none
C#CCOCCOCCOCCNc1nc(N2CCN(C(=O)[C@H](CCCCN)n3cc(CN)nn3)CC2)nc(N2CCN(C(=O)[C@H](CCCCN)n3cc([C@@H](N)[C@H](C)CC)nn3)CC2)n1	CSN deneddyl inh 99, HNF4A DNA FP 96 (no result: TPT1 inh) | HNF4a DNA conf 99
CCOC(=O)CN1C(=O)/C(=C/c2c(F)cccc2Cl)Oc2ccccc21	none
COc1ccccc1NC(=O)C1CCCN1C(=O)Nc1ccc(F)cc1 (centres undefined)	none
CN(C)c1ccc(C=C2C=C(c3ccccc3)OC2=O)cc1	HNF4A DNA FP 55 (no result: TPT1 inh, Rtt109 HAT inh) | HNF4a DNA conf 49
CN(/C=C/C(=C\C=[N+](C)c1ccccc1)OCCCS(=O)(=O)[O-])c1ccccc1	HNF4A DNA FP 87 | HNF4a DNA conf 106
Cc1cc(C)cc(N(CC(=O)N2CCCCCC2)S(C)(=O)=O)c1	none
O=C(N/N=C/c1cccnc1)c1cccc(NC(=O)c2ccc(Cl)cc2)c1	CSN deneddyl inh 110, HNF4A DNA FP 90 | HNF4a DNA conf 173
COc1cc(/C=C2/C(=O)N(C)C(=S)N2C)ccc1OCc1cccc(F)c1	HNF4A DNA FP 36 | HNF4a DNA conf 50
O=C(N/N=C\C=C\c1ccc(Br)cc1)c1ccc2c(c1)OCO2	CSN deneddyl inh 49, HNF4A DNA FP 50 | HNF4a DNA conf 62
CN(C)c1ccc(/C=N/NC(=O)c2cc(-c3ccc4c(c3)OCO4)n[nH]2)cc1	CSN deneddyl inh 42, HNF4A DNA FP 47 | HNF4a DNA conf 59
CC(C)OC(=O)c1cc(C(=O)c2cc(F)ccc2O)coc1=N	none
O=c1c(Cl)c(N/N=C/c2ccc(Cl)cc2)cnn1-c1ccccc1	HNF4A DNA FP 39 (no result: Rtt109 HAT inh) | HNF4a DNA conf 45
Cc1ccc(CNC(=O)Cn2nnc(C(=O)Nc3cccc(C)c3C)c2N)cc1	none
COCCNC(=O)c1cc(-c2ccccc2)sc1N	HNF4A DNA FP 55 (no result: TPT1 inh, Rtt109 HAT inh) | HNF4a DNA conf 85
Nc1cc2c(cc1Cl)-c1ccc([N+](=O)[O-])cc1C2=NO	HNF4A DNA FP 51 (no result: TPT1 inh) | HNF4a DNA conf 52
O=C(COc1ccc(F)cc1Br)NCCCN1CCCC1=O	none (no result: TPT1 inh)
Cc1ccc(CNC(=O)C2CCN(c3nnc(N4CCCC4=O)s3)CC2)cc1	none
C=CCNc1nc(C(=O)OCC(=O)Nc2ccccc2C(F)(F)F)cs1	none (no result: TPT1 inh)
O=C(N/N=C/c1ccc(-c2ccc([N+](=O)[O-])cc2)o1)[C@H]1C[C@@H]1c1ccccc1	HNF4A DNA FP 65 | HNF4a DNA conf 74
O=C(Cn1cc(/C=N/NC(=O)c2cccc3ccccc23)c2ccccc21)Nc1ccc(F)cc1	HNF4A DNA FP 46 | HNF4a DNA conf 90
Cc1ccc(Nc2cc(C)nc(-c3ccccc3)n2)cc1	none
CC(=O)Nc1cc(-c2ccc(N)cc2)cn2c(-c3cccc(C(F)(F)F)c3)cnc12	none (no result: TPT1 inh, Rtt109 HAT inh)
COCC(C)n1c(C)cc(C(=O)COC(=O)c2c(NC(C)=O)sc(C)c2C)c1C (centres undefined)	HNF4A DNA FP 37 | HNF4a DNA conf 51
COc1ccccc1N(C)S(=O)(=O)c1ccc(C(=O)OCC(=O)N2CCCCCC2)cc1	none
C#CCOCCOCCOCCNc1nc(N2CCN(C(=O)[C@H](CCCCN)n3cc([C@@H](N)C(C)CC)nn3)CC2)nc(N2CCN(C(=O)[C@H](CCCCN)n3cc([C@@H](N)CO)nn3)CC2)n1 (some centres undefined)	none (no result: CSN deneddyl inh, HNF4A DNA FP, Rtt109 HAT inh)
CCOc1ccc(S(=O)(=O)NC(C)C(=O)NCc2cccnc2)cc1 (centres undefined)	none
C/C(=N\NC(=O)c1ccc(OC2OCCOC2Oc2ccc(C(=O)N/N=C(\C)c3ccncc3)cc2)cc1)c1ccncc1 (centres undefined)	CSN deneddyl inh 99, HNF4A DNA FP 157 | HNF4a DNA conf 204
O=C(Nc1nncs1)C1CC(=O)N(CCc2ccc(F)cc2)C1 (centres undefined)	none
CCSc1ncc(Cl)c(C(=O)Nc2sc3c(c2C(=O)NCc2cccnc2)CCCC3)n1	HNF4A DNA FP 51 | HNF4a DNA conf 49
C=CCCC(=O)N1C[C@H]2CON(C)[C@H]2C[C@H]1c1ccc(N2CCCCC2)cc1	HNF4A DNA FP 43 (no result: TPT1 inh, Rtt109 HAT inh) | HNF4a DNA conf 45
Cc1cccn2c(=O)c3cc(C(=O)NCCN4CCOCC4)n(C)c3nc12	none
COc1cccc(Cn2c(C(C)n3c(C)nc4ccccc43)nc3ccccc32)c1 (centres undefined)	none (no result: TPT1 inh, Rtt109 HAT inh)
C#CCOCCOCCOCCNc1nc(N2CCN(C(=O)[C@H](CCCN=C(N)N)n3cc(C(N)[C@@H](C)CC)nn3)CC2)nc(N2CCN(C(=O)[C@H](CCC(=O)O)n3cc([C@@H](N)CCCCN)nn3)CC2)n1 (some centres undefined)	none (no result: TPT1 inh)

Screening data as filed in PubChem.
